Experimental data as given in ChEMBL document CHEMBL1799991, “Discovery of a novel class of 2-aminopyrimidines as CDK1 and CDK2 inhibitors” (Bioorg Med Chem Lett, 2011).

How the values were obtained:
[1] = molecular target: Cyclin-dependent kinase 1 (Homo sapiens, UniProt P06493); test: Inhibition of CDK1 in presence of 100 uM ATP
HCT-116 = test: Cytotoxicity against human HCT116 cells after 48 hrs; type: functional; conditions: HCT-116, 48 h
Outline: (§1)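 Exponentially growing cells exposed to test compounds at various concentrations for 48 h, then cell numbers counted; GI50 taken as the concentration giving 50% growth inhibition. Values are means of three experiments.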

[2] = molecular target: Cyclin-dependent kinase 2 (Homo sapiens, UniProt P24941); test: Inhibition of CDK2 in presence of 100 uM ATP
A549 = test: Cytotoxicity against human A549 cells after 48 hrs; type: functional; conditions: A549, 48 h; outline: as §1
EJ = test: Cytotoxicity against human EJ cells after 48 hrs; type: functional; outline: as §1

Chain of Cyclin-dependent kinase 1 (P06493 whole entry): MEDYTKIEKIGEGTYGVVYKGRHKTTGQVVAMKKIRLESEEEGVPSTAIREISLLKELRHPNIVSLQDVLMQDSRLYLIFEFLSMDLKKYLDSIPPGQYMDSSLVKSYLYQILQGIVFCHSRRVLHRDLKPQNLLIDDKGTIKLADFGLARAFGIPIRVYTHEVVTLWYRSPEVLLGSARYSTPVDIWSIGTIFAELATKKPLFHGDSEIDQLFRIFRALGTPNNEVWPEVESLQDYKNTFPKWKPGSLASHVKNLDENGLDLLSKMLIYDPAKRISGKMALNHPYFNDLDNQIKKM

Row | SMILES | IC50 [1] | IC50 [2] | GI50 (HCT-116) | GI50 (A549) | GI50 (EJ)
1 | Nc1nc(-c2cc(N3C[C@H](O)[C@@H](O)C3)ccc2O)cc(C2CCCCCC2)n1 | 31 nM | 90 nM | 300 nM | 600 nM | 700 nM
2 | Nc1nc(NC2CCCC2)cc(-c2cc(N3C[C@H](O)[C@@H](O)C3)ccc2O)n1 | 19 nM | 15 nM | 3000 nM | 7000 nM | 4500 nM
3 | CN1CCN(c2cc(-c3cc(N4C[C@H](O)[C@@H](O)C4)ccc3O)nc(N)n2)CC1 | 420 nM | 300 nM | > 10000 nM | – | –
4 | Nc1nc(-c2cc(N3C[C@H](O)[C@@H](O)C3)ccc2O)cc(C2CCCC2)n1 | 23 nM | 42 nM | 400 nM | 2000 nM | 900 nM
5 | Nc1nccc(-c2cc(N3CCOCC3)ccc2O)n1 | 2240 nM | 790 nM | – | – | –
6 | Nc1nc(NC2CCCCC2)cc(-c2cc(N3C[C@H](O)[C@@H](O)C3)ccc2O)n1 | 20 nM | 60 nM | 900 nM | 1500 nM | 2000 nM
7 | Nc1nccc(-c2cc(N3CCC(O)CC3)ccc2O)n1 | 10000 nM | 3760 nM | – | – | –
8 | CN(C)c1cc(-c2cc(N3C[C@H](O)[C@@H](O)C3)ccc2O)nc(N)n1 | 280 nM | 250 nM | > 10000 nM | – | –
9 | Nc1nc(-c2cc(N3C[C@H](O)[C@@H](O)C3)ccc2O)cc(C2CCNCC2)n1 | 340 nM | 200 nM | > 10000 nM | – | –
10 | Cc1cc(-c2cc(N3C[C@H](O)[C@@H](O)C3)ccc2O)nc(N)n1 | 20 nM | 42 nM | 400 nM | 2000 nM | 900 nM
11 | Nc1nccc(-c2cc(N3CCC(=O)CC3)ccc2O)n1 | > 10000 nM | > 10000 nM | – | – | –
12 | Nc1nc(NCCN2CCOCC2)cc(-c2cc(N3C[C@H](O)[C@@H](O)C3)ccc2O)n1 | 790 nM | 450 nM | > 10000 nM | – | –

Second part, led by results:

Row | IC50 [1] | IC50 [2] | SMILES | GI50 (HCT-116) | GI50 (A549) | GI50 (EJ)
13 | 1000 nM | 940 nM | Nc1nc(-c2cc(N3C[C@H](O)[C@@H](O)C3)ccc2O)cc(N2CCOCC2)n1 | > 10000 nM | – | –
14 | 31 nM | 50 nM | CCc1cc(-c2cc(N3C[C@H](O)[C@@H](O)C3)ccc2O)nc(N)n1 | 1000 nM | 3000 nM | 1500 nM
15 | > 10000 nM | > 10000 nM | Nc1nc(-c2cc(N3C[C@H](O)[C@@H](O)C3)ccc2O)cc(C2CC2)n1 | – | – | –
16 | 15 nM | 21 nM | Nc1nccc(-c2cc(N3C[C@H](O)[C@@H](O)C3)ccc2O)n1 | 2500 nM | 5500 nM | 4000 nM
17 | 260 nM | 450 nM | CCCCCCc1cc(-c2cc(N3C[C@H](O)[C@@H](O)C3)ccc2O)nc(N)n1 | 500 nM | 700 nM | 800 nM
18 | 220 nM | 360 nM | Nc1nc(-c2cc(N3C[C@H](O)[C@@H](O)C3)ccc2O)cc(C2CCCNC2)n1 (stereo partly drawn) | > 10000 nM | > 10000 nM | > 10000 nM
19 | 94 nM | – | CC(C)c1cc(-c2cc(N3C[C@H](O)[C@@H](O)C3)ccc2O)nc(N)n1 | 900 nM | 1800 nM | 1500 nM
20 | 2990 nM | 2110 nM | Nc1nccc(-c2cc(N3CCC(O)C3)ccc2O)n1 (stereo not drawn) | – | – | –
21 | 7500 nM | 3980 nM | Nc1nccc(-c2cc(N3CCS(=O)(=O)CC3)ccc2O)n1 | – | – | –
22 | > 10000 nM | > 10000 nM | Nc1nccc(-c2cc(N3CCCCC3)ccc2O)n1 | – | – | –
23 | 45 nM | 52 nM | Nc1nc(-c2cc(N3C[C@H](O)[C@@H](O)C3)ccc2O)cc(C2CCCCC2)n1 | 800 nM | 1200 nM | 1200 nM
